Source: ChEMBL document CHEMBL1154674, “Synthesis and evaluation of three 18F-labeled aminophenylbenzothiazoles as amyloid imaging agents” (J Med Chem, 2009)
Values belong to the molecule of their own block, whether it stands above or below them.

Columns and labels:
Type in all cases: ADME, organism-based, Macaca mulatta
[1] = Drug level in normal rhesus monkey parietal cortex assessed as standard uptake value at 81.2 MBq, iv after 12 mins by microPET; conditions: in vivo, 0.2 h
[2] = Drug level in normal rhesus monkey thalamus assessed as standard uptake value at 81.2 MBq, iv after 3.5 mins by microPET; conditions: in vivo
[3] = Drug level in normal rhesus monkey cerebellum assessed as standard uptake value at 81.2 MBq, iv after 10 mins by microPET; conditions: in vivo
Method in brief: (§1)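 One normal rhesus monkey, each tracer given iv via the vena saphena (81.2, 96.3 or 109.4 MBq), with 1 day between tracer injections. Dynamic brain μPET over 180 min used frames of 5 × 60 s, 5 × 120 s, 9 × 300 s and 12 × 600 s. Images were reconstructed by filtered back projection with a RAMP filter. Regional time-activity curves were expressed as SUV.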

[4] = Drug level in normal rhesus monkey white matter assessed as standard uptake value at 81.2 MBq, iv after 57.5 mins by microPET; conditions: in vivo
[5] = Drug level in normal rhesus monkey frontal cortex assessed as standard uptake value at 81.2 MBq, iv after 14 mins by microPET; conditions: in vivo
[6] = Drug level in normal rhesus monkey pons assessed as standard uptake value at 81.2 MBq, iv after 165 mins by microPET; conditions: in vivo, 2.75 h
[7] = Drug level in normal rhesus monkey frontal cortex assessed as standard uptake value at 81.2 MBq, iv after 65 mins by microPET; conditions: in vivo
[8] = Drug level in normal rhesus monkey frontal cortex assessed as standard uptake value at 81.2 MBq, iv after 155 mins by microPET; conditions: in vivo
[9] = Drug level in normal rhesus monkey white matter assessed as standard uptake value at 81.2 MBq, iv after 37.5 mins by microPET; conditions: in vivo, 0.625 h
[10] = Drug level in normal rhesus monkey parietal cortex assessed as standard uptake value at 81.2 MBq, iv after 0.5 mins by microPET; conditions: in vivo
[11] = Drug level in normal rhesus monkey white matter assessed as standard uptake value at 81.2 MBq, iv after 8 mins by microPET; conditions: in vivo
[12] = Drug level in normal rhesus monkey white matter assessed as standard uptake value at 81.2 MBq, iv after 3.5 mins by microPET; conditions: in vivo
[13] = Drug level in normal rhesus monkey white matter assessed as standard uptake value at 81.2 MBq, iv after 85 mins by microPET; conditions: in vivo
[14] = Drug level in normal rhesus monkey pons assessed as standard uptake value at 81.2 MBq, iv after 37.5 mins by microPET; conditions: in vivo, 0.625 h
[15] = Drug level in normal rhesus monkey thalamus assessed as standard uptake value at 96.3 MBq, iv after 0.5 mins by microPET; conditions: in vivo
[16] = Drug level in normal rhesus monkey frontal cortex assessed as standard uptake value at 96.3 MBq, iv after 145 mins by microPET; conditions: in vivo
[17] = Drug level in normal rhesus monkey white matter assessed as standard uptake value at 96.3 MBq, iv after 37.5 mins by microPET; conditions: in vivo, 0.625 h
[18] = Drug level in normal rhesus monkey pons assessed as standard uptake value at 96.3 MBq, iv after 12 mins by microPET; conditions: in vivo, 0.2 h
[19] = Drug level in normal rhesus monkey pons assessed as standard uptake value at 96.3 MBq, iv after 4.5 mins by microPET; conditions: in vivo, 0.075 h
[20] = Drug level in normal rhesus monkey frontal cortex assessed as standard uptake value at 96.3 MBq, iv after 175 mins by microPET; conditions: in vivo
[21] = Drug level in normal rhesus monkey parietal cortex assessed as standard uptake value at 96.3 MBq, iv after 0.5 mins by microPET; conditions: in vivo
[22] = Drug level in normal rhesus monkey pons assessed as standard uptake value at 96.3 MBq, iv after 42.5 mins by microPET; conditions: in vivo
[23] = Drug level in normal rhesus monkey parietal cortex assessed as standard uptake value at 109.4 MBq, iv after 0.375 mins by microPET; conditions: in vivo, 22 s
[24] = Drug level in normal rhesus monkey white matter assessed as standard uptake value at 109.4 MBq, iv after 12.5 mins by microPET; conditions: in vivo
[25] = Drug level in normal rhesus monkey thalamus assessed as standard uptake value at 109.4 MBq, iv after 81 mins by microPET; conditions: in vivo, 1.35 h
[26] = Drug level in normal rhesus monkey thalamus assessed as standard uptake value at 109.4 MBq, iv after 47.5 mins by microPET; conditions: in vivo
[27] = Drug level in normal rhesus monkey frontal cortex assessed as standard uptake value at 109.4 MBq, iv after 3.5 mins by microPET; conditions: in vivo; method in brief: as §1
[28] = Drug level in normal rhesus monkey frontal cortex assessed as standard uptake value at 109.4 MBq, iv after 129 mins by microPET; conditions: in vivo, 2.15 h
[29] = Drug level in normal rhesus monkey parietal cortex assessed as standard uptake value at 109.4 MBq, iv after 6.5 mins by microPET; conditions: in vivo
[30] = Drug level in normal rhesus monkey parietal cortex assessed as standard uptake value at 109.4 MBq, iv after 52.5 mins by microPET; conditions: in vivo, 0.875 h
[31] = Drug level in normal rhesus monkey thalamus assessed as standard uptake value at 109.4 MBq, iv after 123 mins by microPET; conditions: in vivo, 2.05 h
[32] = Drug level in normal rhesus monkey white matter assessed as standard uptake value at 152.9 MBq, iv after 1.5 mins by microPET; conditions: in vivo, 0.025 h
[33] = Drug level in normal rhesus monkey thalamus assessed as standard uptake value at 152.9 MBq, iv after 17.5 mins by microPET; conditions: in vivo
[34] = Drug level in normal rhesus monkey parietal cortex assessed as standard uptake value at 152.9 MBq, iv after 75 mins by microPET; conditions: in vivo, 1.25 h
[35] = Drug level in normal rhesus monkey frontal cortex assessed as standard uptake value at 152.9 MBq, iv after 1.5 mins by microPET; conditions: in vivo, 0.025 h
Method in brief: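 One normal rhesus monkey, tracer given iv via the vena saphena (152.9 MBq), with at least 1 day between tracer injections. Dynamic brain μPET over 90 min used frames of 5 × 60 s, 5 × 120 s, 9 × 300 s and 3 × 600 s. Images were reconstructed by filtered back projection with a RAMP filter. Regional time-activity curves were expressed as SUV.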

[36] = Drug level in normal rhesus monkey parietal cortex assessed as standard uptake value at 152.9 MBq, iv after 22.5 mins by microPET; conditions: in vivo, 0.375 h
[37] = Drug level in normal rhesus monkey pons assessed as standard uptake value at 152.9 MBq, iv after 12 mins by microPET; conditions: in vivo, 0.2 h
[38] = Drug level in normal rhesus monkey frontal cortex assessed as standard uptake value at 152.9 MBq, iv after 22.5 mins by microPET; conditions: in vivo, 0.375 h
Method in brief: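 Single normal rhesus monkey; tracer given iv via the vena saphena, 1 day apart from the other tracer injections. Dynamic μPET ran 90 min (5×60 s, 5×120 s, 9×300 s, 3×600 s). Images were reconstructed by filtered back projection with a RAMP filter. Regional time-activity curves were expressed as SUV.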

- SUV [1]: 4.756
- SUV [2]: 3.83
- SUV [3]: 3.021
- SUV [4]: 3.796
- SUV [5]: 6.096
- SUV [6]: 4.946
- SUV [7]: 5.125
- SUV [8]: 4.381
- SUV [9]: 3.78
- SUV [10]: 0.924
- SUV [11]: 3.412
- SUV [12]: 3.019
- SUV [13]: 3.871
- SUV [14]: 5.487
SMILES: CNc1ccc2nc(-c3ccc([18F])cc3)sc2c1

- SUV [15]: 0.63
- SUV [16]: 1.44
- SUV [17]: 1.46
- SUV [18]: 1.55
- SUV [19]: 1.28
- SUV [20]: 1.49
- SUV [21]: 0.65
- SUV [22]: 1.7
SMILES: CN(C)c1ccc2nc(-c3ccc([18F])cc3)sc2c1

- SUV [23]: 0.34
- SUV [24]: 3.01
- SUV [25]: 5.18
- SUV [26]: 5.56
- SUV [27]: 4.99
- SUV [28]: 4.06
- SUV [29]: 5.31
- SUV [30]: 4.38
- SUV [31]: 4.63
SMILES: Nc1ccc2nc(-c3ccc([18F])cc3)sc2c1

- SUV [32]: 0.292
- SUV [33]: 2.159
- SUV [34]: 0.682
- SUV [35]: 0.478
- SUV [36]: 1.453
- SUV [37]: 2.117
- SUV [38]: 1.373
SMILES: [11CH3]Nc1ccc(-c2nc3ccc(O)cc3s2)cc1 [PITTSBURGH COMPOUND B]
